Assay results from the array DNA melting data of Ke et al. (doi:10.1101/2024.01.08.574731).

How the values were obtained:
[1] = melting temperature; fluorescence melt of hairpins on a sequencing array, two-state fit, raised by 9.35 °C to match UV melts; settings: sodium 0.088 M
Procedure, shortened: (§1)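 Hairpins were imaged by Cy3 fluorescence on a sequenced MiSeq flow cell with annealed Cy3 and quencher oligos, in 50 mM Na-HEPES pH 8.0, 25 mM NaCl, in 2.5 °C steps up to 60 °C. Bootstrapped two-state fits of normalised signals gave melting temperature and folding enthalpy. Four replicates were combined by inverse variance, and fitted temperatures were raised by 9.35 °C to match UV melts.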

[2] = folding enthalpy; higher = less favourable; fluorescence melt of hairpins on a sequencing array, two-state fit; settings: sodium 0.088 M
Procedure, shortened: as §1

GCGTCAGGAAACTGATGC ((.((((....)))).))
Tm [1]: 54.5 °C
folding enthalpy [2]: -43.6 kcal/mol

GCGTCCCGAAAGGGTCGC (((.(((....))).)))
Tm [1]: 67.8 °C
folding enthalpy [2]: -36.9 kcal/mol

GCGTCCGAAAGGAATCGC ((((((....)))..)))
Tm [1]: 47.8 °C
folding enthalpy [2]: -22.6 kcal/mol

GCGTCCGCGAAAGCGCGC (((..(((....))))))
Tm [1]: 53.5 °C
folding enthalpy [2]: -16.9 kcal/mol

GCGTCCGGAAACAGACGC (((((.(....).)))))
Tm [1]: 54 °C
folding enthalpy [2]: -36.1 kcal/mol

GCGTCCTCACGC ((((....))))
Tm [1]: 50.9 °C
folding enthalpy [2]: -24.3 kcal/mol

GCGTCCTGACGC ((((....))))
Tm [1]: 59.9 °C
folding enthalpy [2]: -35.1 kcal/mol

GCGTCGCGAAAGCAAGGC ((.(.((....)).).))
Tm [1]: 43.8 °C
folding enthalpy [2]: -17.1 kcal/mol

GCGTCGCGAAAGCACCGC (((..((....))..)))
Tm [1]: 53.9 °C
folding enthalpy [2]: -20.8 kcal/mol

GCGTCGCGAAAGCATCGC (((..((....))..)))
Tm [1]: 53.8 °C
folding enthalpy [2]: -17.9 kcal/mol

GCGTCGCGAAAGCCAAGC ((.(.((....)).).))
Tm [1]: 48.1 °C
folding enthalpy [2]: -20.1 kcal/mol

GCGTCGCGAAAGCGCGGC ((..(((....)))..))
Tm [1]: 61.1 °C
folding enthalpy [2]: -12.6 kcal/mol

GCGTCGCGAAAGCGTAGC ((..(((....)))..))
Tm [1]: 58.6 °C
folding enthalpy [2]: -20.8 kcal/mol

GCGTCGGAACGC ((((....))))
Tm [1]: 52 °C
folding enthalpy [2]: -16.8 kcal/mol

GCGTCGGACGC ((((...))))
Tm [1]: 51.7 °C
folding enthalpy [2]: -24.1 kcal/mol

GCGTCGGCACGC ((((....))))
Tm [1]: 56.4 °C
folding enthalpy [2]: -10.7 kcal/mol

GCGTCGGGAAACCGATGC ((.((((....)))).))
Tm [1]: 65 °C
folding enthalpy [2]: -34 kcal/mol

GCGTCGGGAAACTGACGC (((((.(....).)))))
Tm [1]: 65.3 °C
folding enthalpy [2]: -49.8 kcal/mol

GCGTCGTCACGC ((((....))))
Tm [1]: 51.8 °C
folding enthalpy [2]: -22.4 kcal/mol

GCGTCTACACGC ((((....))))
Tm [1]: 51.4 °C
folding enthalpy [2]: -25.9 kcal/mol

GCGTCTATACGC ((((....))))
Tm [1]: 54.6 °C
folding enthalpy [2]: -25 kcal/mol

GCGTCTGCGAAAGCACGC (((..(((....))))))
Tm [1]: 52.3 °C
folding enthalpy [2]: -18.5 kcal/mol

GCGTCTGGAAACAGACAC (.(((((....))))).)
Tm [1]: 42.7 °C
folding enthalpy [2]: -12.8 kcal/mol

GCGTCTGGAAACGGATGC ((.((.(....).)).))
Tm [1]: 44.4 °C
folding enthalpy [2]: -35.5 kcal/mol

GCGTCTTCACGC ((((....))))
Tm [1]: 51.4 °C
folding enthalpy [2]: -26.9 kcal/mol

GCGTCTTTACGC ((((....))))
Tm [1]: 53.2 °C
folding enthalpy [2]: -27.9 kcal/mol

GCGTGAAAACGC ((((....))))
Tm [1]: 58.5 °C
folding enthalpy [2]: -32.6 kcal/mol

GCGTGACACGC ((((...))))
Tm [1]: 56.8 °C
folding enthalpy [2]: -22.1 kcal/mol

GCGTGACTACGC ((((....))))
Tm [1]: 59.4 °C
folding enthalpy [2]: -27.2 kcal/mol

GCGTGAGGAAACTCATGC ((.((((....)))).))
Tm [1]: 53.4 °C
folding enthalpy [2]: -35.8 kcal/mol

GCGTGAGGAAACTCGTGC ((..(((....)))..))
Tm [1]: 38.9 °C
folding enthalpy [2]: -28.7 kcal/mol

GCGTGAGGAAACTTGCGC (((..((....))..)))
Tm [1]: 48.3 °C
folding enthalpy [2]: -30.9 kcal/mol

GCGTGCACGAAAGTGCGC (((..(((....))))))
Tm [1]: 51.9 °C
folding enthalpy [2]: -9.64 kcal/mol

GCGTGCGAAAGCACTCGC ((((((....)))..)))
Tm [1]: 51.5 °C
folding enthalpy [2]: -12.4 kcal/mol

GCGTGCGAAAGCAGTCGC ((((((....)))..)))
Tm [1]: 53 °C
folding enthalpy [2]: -20.1 kcal/mol

GCGTGCGACGC ((((...))))
Tm [1]: 61 °C
folding enthalpy [2]: -13.9 kcal/mol

GCGTGCTGACGC ((((....))))
Tm [1]: 58.2 °C
folding enthalpy [2]: -18.1 kcal/mol

GCGTGGAAACGC ((((....))))
Tm [1]: 58.8 °C
folding enthalpy [2]: -30.1 kcal/mol

GCGTGGACACGC ((((....))))
Tm [1]: 62 °C
folding enthalpy [2]: -25.5 kcal/mol

GCGTGGCGAAAGCCCCGC (((.(((....))).)))
Tm [1]: 67.6 °C
folding enthalpy [2]: -29.3 kcal/mol

GCGTGGCGAAAGCCGGGC ((..(((....)))..))
Tm [1]: 64.7 °C
folding enthalpy [2]: -27 kcal/mol

GCGTGGCGAAAGCCTAGC ((..(((....)))..))
Tm [1]: 59.5 °C
folding enthalpy [2]: -20.2 kcal/mol

GCGTGGCGAAAGCGCCGC (((..((....))..)))
Tm [1]: 56.2 °C
folding enthalpy [2]: -19.1 kcal/mol

GCGTGGCGAAAGCTAGGC ((.(.((....)).).))
Tm [1]: 52 °C
folding enthalpy [2]: -20.4 kcal/mol

GCGTGGGAACGC ((((....))))
Tm [1]: 66.7 °C
folding enthalpy [2]: -20.4 kcal/mol

GCGTGGGCACGC ((((....))))
Tm [1]: 57.3 °C
folding enthalpy [2]: -24.7 kcal/mol

GCGTGTACGAAAGTACGC (((..(((....))))))
Tm [1]: 53.1 °C
folding enthalpy [2]: -15 kcal/mol

GCGTGTCCGAAAGGACGC (((..(((....))))))
Tm [1]: 50.1 °C
folding enthalpy [2]: -9.9 kcal/mol

GCGTGTGGAAACACACAC (.(((((....))))).)
Tm [1]: 44.4 °C
folding enthalpy [2]: -13.7 kcal/mol

GCGTGTGGAAACATACGC ((((.((....)).))))
Tm [1]: 58.8 °C
folding enthalpy [2]: -39 kcal/mol

GCGTGTGGACGC ((((....))))
Tm [1]: 53.9 °C
folding enthalpy [2]: -13.9 kcal/mol

GCGTTAACACGC ((((....))))
Tm [1]: 49.1 °C
folding enthalpy [2]: -20.1 kcal/mol

GCGTTACCGAAAGGTCGC (((..(((....))))))
Tm [1]: 51.1 °C
folding enthalpy [2]: -25.3 kcal/mol

GCGTTAGGAAACTAACAC (.(((((....))))).)
Tm [1]: 35.9 °C
folding enthalpy [2]: -16.2 kcal/mol

GCGTTAGGACGC ((((....))))
Tm [1]: 52.9 °C
folding enthalpy [2]: -25.4 kcal/mol

GCGTTCACGAAAGTGCGC (((..(((....))))))
Tm [1]: 51.4 °C
folding enthalpy [2]: -19.2 kcal/mol

GCGTTCGAAAGAAGACGC ((((((....)))..)))
Tm [1]: 46.9 °C
folding enthalpy [2]: -31.8 kcal/mol

GCGTTCGAAAGAAGCCGC ((((((....)))..)))
Tm [1]: 35.9 °C
folding enthalpy [2]: -22.7 kcal/mol

GCGTTCGAAAGAAGCGC ((((((....))).)))
Tm [1]: 52.5 °C
folding enthalpy [2]: -28.8 kcal/mol

GCGTTCGGAAACGAACAC (.(((((....))))).)
Tm [1]: 45.5 °C
folding enthalpy [2]: -13.7 kcal/mol

GCGTTCGTACGC ((((....))))
Tm [1]: 58.3 °C
folding enthalpy [2]: -22.1 kcal/mol

GCGTTCTACGC ((((...))))
Tm [1]: 58.2 °C
folding enthalpy [2]: -22.5 kcal/mol

GCGTTCTCGAAAGAGCGC (((..(((....))))))
Tm [1]: 51.1 °C
folding enthalpy [2]: -34.3 kcal/mol

GCGTTCTTACGC ((((....))))
Tm [1]: 52.8 °C
folding enthalpy [2]: -27 kcal/mol

GCGTTGCGAAAGCGAAGC ((.(.((....)).).))
Tm [1]: 54 °C
folding enthalpy [2]: -20.4 kcal/mol

GCGTTGGCACGC ((((....))))
Tm [1]: 50 °C
folding enthalpy [2]: -17.2 kcal/mol

GCGTTGGGAAACCAACAC (.(((((....))))).)
Tm [1]: 42.5 °C
folding enthalpy [2]: -14.4 kcal/mol

GCGTTGGGAAACTAGCGC (((.(.(....).).)))
Tm [1]: 47.9 °C
folding enthalpy [2]: -35.9 kcal/mol

GCGTTGGGACGC ((((....))))
Tm [1]: 55.2 °C
folding enthalpy [2]: -24.9 kcal/mol

GCGTTTATACGC ((((....))))
Tm [1]: 55.7 °C
folding enthalpy [2]: -27.7 kcal/mol

GCGTTTCGAAAGAAGCGC (((.(((....))).)))
Tm [1]: 63.1 °C
folding enthalpy [2]: -37.9 kcal/mol

GCGTTTCTACGC ((((....))))
Tm [1]: 53.8 °C
folding enthalpy [2]: -23.3 kcal/mol

GCGTTTGAAAAAACGC ((((((....))))))
Tm [1]: 65.9 °C
folding enthalpy [2]: -32.1 kcal/mol
